Values after ≈ are worked out from the molar mass of the structure shown.
Columns and labels:
Assay type in all cases: functional, organism-based
Saccharomyces cerevisiae [1] = test: Growth inhibition of RAD52/topoisomerase 1 deficient Saccharomyces cerevisiae RS321N harbouring plasmid containing human topoisomerase 1 in galactose medium after 48 hrs
Method in brief: (§1)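 Strains: RS321N (rad52 top1) carrying a single-copy plasmid with human TOP1 under the GAL1 promoter; RS321NYCp50 (vector control, tested in galactose); RS322N (rad52). Cells diluted to OD600 0.01 in synthetic minimal medium with glucose or galactose. Compounds added in DMSO (final <1%). Incubated 48 h at 30 °C in a humidified chamber. Read as background-subtracted OD595. Growth decrease relative to drug-free wells, from concentration-response, gave IC50.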

Saccharomyces cerevisiae [2] = test: Growth inhibition of RAD52/topoisomerase 1 deficient Saccharomyces cerevisiae RS321N harbouring plasmid containing human topoisomerase 1 in glucose medium after 48 hrs; method in brief: as §1
Saccharomyces cerevisiae [3] = test: Growth inhibition of Saccharomyces cerevisiae expressing wild type erg6 in glucose medium after 48 hrs
Saccharomyces cerevisiae [4] = test: Growth inhibition of Saccharomyces cerevisiae RS321N containing YCp50 vector plasmid after 48 hrs; method in brief: as §1
Saccharomyces cerevisiae [5] = test: Growth inhibition of RAD52/topoisomerase-1 deficient Saccharomyces cerevisiae RS321 in glucose medium after 48 hrs; method in brief: as §1
Saccharomyces cerevisiae [6] = test: Growth inhibition of RAD52 deficient Saccharomyces cerevisiae RS322 carrying pRAD52 in galactose medium after 48 hrs
Saccharomyces cerevisiae [7] = test: Growth inhibition of RAD52 deficient Saccharomyces cerevisiae RS322 carrying pRAD52 in glucose medium after 48 hrs
Saccharomyces cerevisiae [8] = test: Growth inhibition of RAD52 deficient Saccharomyces cerevisiae RS322 in glucose medium after 48 hrs; method in brief: as §1

| Structure (SMILES) | IC50 (Saccharomyces cerevisiae [1]) [µg/mL] | IC50 (Saccharomyces cerevisiae [2]) [µg/mL] | IC50 (Saccharomyces cerevisiae [3]) [µg/mL] | IC50 (Saccharomyces cerevisiae [4]) [µg/mL] | IC50 (Saccharomyces cerevisiae [5]) [µg/mL] | IC50 (Saccharomyces cerevisiae [6]) [µg/mL] | IC50 (Saccharomyces cerevisiae [7]) [µg/mL] | IC50 (Saccharomyces cerevisiae [8]) [µg/mL] |
| --- | --- | --- | --- | --- | --- | --- | --- | --- |
| CC[C@@]1(O)C(=O)OCc2c1cc1n(c2=O)Cc2cc3c(CN(C)C)c(O)ccc3nc2-1 [TOPOTECAN] | 9.9 (≈ 23.5 µM) | > 100 | – | – | – | – | – | – |
| CC[C@@]1(O)C(=O)OCc2c1cc1n(c2=O)Cc2cc3ccccc3nc2-1 [CAMPTOTHECIN] | 0.014 (≈ 0.0402 µM) | > 100 | > 100 | 0.16 (≈ 0.459 µM) | > 100 | 0.18 (≈ 0.517 µM) | > 100 | 0.06 (≈ 0.172 µM) |
